From PubChem BioAssay
Activity calls are given as the source filed them.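 Rule for the calls, unless noted: active = viability at or below 10% of carrier control in both of two separate runs; inconclusive = viability at or below 10% in only one of the two runs; inactive = the rest.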

What was measured:
[1] = reducers of endogenous Her2 protein level, primary screen, SKBR3 breast tumor cells, AlphaScreen, ATP viability (AID 461;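 active = Her2 level under about 52% in both replicate screens, with viability over 70% of control, limit read from the data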;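 for Her2 level: lower value means less Her2 protein in the cells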;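 for viability: percent of carrier control wells set as 100% viability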); details: 18-24 h, measured here: SKBR3 viability, ATP luminescence, at 10 µM
[2] = molecular target: Receptor tyrosine-protein kinase erbB-2 (Homo sapiens) (UniProt P04626); assay: as above; details: 18-24 h, at 10 µM, stronger effect = lower value
[3] = SK-BR-3 cell growth inhibitors, pilot screen, 24 h, human (AID 572); details: SK-BR-3 viability, CellTiter-Glo luminescence, at 10 µM, stronger effect = lower value;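 note: compound exposure lasted between 18 and 24 h rather than exactly 24 h; 100% = carrier-treated control wells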
[4] = HUVEC growth inhibition – cell-based, human, primary screen (AID 575;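 active = viability at or below 30% in both replicate assays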;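 note: 100% = median of untreated cell wells with 0.1% DMSO on each plate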); details: HUVEC proliferation, CellTiter-Glo luminescence, 72 h; at 10 µM; stronger effect = lower value
Procedure, shortened: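 Test system – primary HUVEC, no more than 12 passages · Dosing – one dose, 10 µM final, 0.1% DMSO · Times – 72 h treatment at 37 °C · Measured by – ATP-based CellTiter-Glo luminescent read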

[5] = growth inhibitors of H69AR lung tumor, primary screen, human, duplicate replicates (AID 580;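 active = viability at or under a set limit in both replicates, limit being median viability minus 3 SD, cut at about 48% in these data, passing the limit was not always enough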;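 note: 100% = mean luminescence of untreated wells and 0% = no signal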); details: H69AR lung tumor cells viability, ATP luminescence, 72 h; at 10 µM; stronger effect = lower value
[6] = reversal of MRP1-mediated doxorubicin resistance, pilot screen, H69AR cells, doxorubicin co-treatment (AID 601;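 active = viability loss from added drug above about 55%, and viability with drug at most 40%, in both replicates, limit read from the data, passing the limit was not always enough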); details: CellTiter-Glo, 72 h, at 10 µM; for differential viability (reversal): stronger effect = higher value
[7] = 384-well plate pilot, post-Golgi transport modulator project, inhibition of yeast transport mutant growth (AID 636; in the data active = inhibition above about 31%); details: absorbance 615 nm, about 18 h, stronger effect = higher value
[8] = growth suppression of yeast trafficking mutant, preliminary HTS, modulators of trafficking downstream of Golgi apparatus project, 1536-format plate, OD 615 nm (AID 637; in the data active = inhibition above about 30%); details: yeast transport mutant growth, absorbance 615 nm, 18 h; stronger effect = higher value
[9] = H69AR cells + 2 uM doxorubicin, measured here: viability with 2 uM doxorubicin, stronger effect = lower value
[10] = H69AR cells, compound alone cytotoxicity

Sequence of Receptor tyrosine-protein kinase erbB-2 (Homo sapiens) (P04626 whole entry, looked up): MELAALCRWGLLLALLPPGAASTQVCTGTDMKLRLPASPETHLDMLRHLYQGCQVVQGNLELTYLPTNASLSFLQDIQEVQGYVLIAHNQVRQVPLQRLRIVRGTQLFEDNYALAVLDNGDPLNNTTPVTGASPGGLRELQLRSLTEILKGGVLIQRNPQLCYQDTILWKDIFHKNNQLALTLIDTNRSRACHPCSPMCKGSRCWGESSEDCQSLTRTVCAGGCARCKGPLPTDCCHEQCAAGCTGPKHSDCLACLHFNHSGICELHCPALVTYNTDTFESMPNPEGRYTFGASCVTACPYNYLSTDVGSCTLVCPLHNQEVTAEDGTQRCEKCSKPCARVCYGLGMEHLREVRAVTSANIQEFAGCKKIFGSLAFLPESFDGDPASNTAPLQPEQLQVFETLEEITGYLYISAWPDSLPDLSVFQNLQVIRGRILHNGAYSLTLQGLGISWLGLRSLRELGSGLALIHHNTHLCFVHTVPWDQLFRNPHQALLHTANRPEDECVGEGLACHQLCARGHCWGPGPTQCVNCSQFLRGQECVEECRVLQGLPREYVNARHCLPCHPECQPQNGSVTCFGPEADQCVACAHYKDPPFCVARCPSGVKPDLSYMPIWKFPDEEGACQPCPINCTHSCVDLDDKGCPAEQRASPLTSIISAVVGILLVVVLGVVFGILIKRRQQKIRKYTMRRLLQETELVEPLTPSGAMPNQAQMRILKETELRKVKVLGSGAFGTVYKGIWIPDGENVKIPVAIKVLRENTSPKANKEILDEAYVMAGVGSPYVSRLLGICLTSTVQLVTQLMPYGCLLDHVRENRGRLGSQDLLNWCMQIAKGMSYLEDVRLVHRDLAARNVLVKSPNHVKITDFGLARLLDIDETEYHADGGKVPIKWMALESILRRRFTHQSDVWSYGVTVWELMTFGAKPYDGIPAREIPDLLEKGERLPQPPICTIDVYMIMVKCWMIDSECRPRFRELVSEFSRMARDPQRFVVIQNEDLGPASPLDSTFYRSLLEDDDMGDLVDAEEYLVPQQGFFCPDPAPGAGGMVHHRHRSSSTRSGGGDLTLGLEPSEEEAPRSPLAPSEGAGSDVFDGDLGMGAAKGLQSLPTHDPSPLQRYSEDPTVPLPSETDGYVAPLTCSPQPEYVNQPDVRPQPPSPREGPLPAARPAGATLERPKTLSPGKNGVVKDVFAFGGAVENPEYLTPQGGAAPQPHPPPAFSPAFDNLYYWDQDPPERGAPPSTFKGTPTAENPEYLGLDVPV

| Structure (SMILES) | viability [1] [%] | Her2 level [2] | viability [3] | viability [4] | viability [5] | differential viability (reversal) ([6]; H69AR cells + 2 uM doxorubicin) | viability [6, 9] [%] | viability [6, 10] [%] | inhibition [7] | inhibition [8] |
| --- | --- | --- | --- | --- | --- | --- | --- | --- | --- | --- |
| Cc1cc(N2CCN(c3ccccn3)CC2)n2nc(C)nc2n1 | 102 | 114% (inactive) | 102% (inactive) | 90.2% (inactive) | 87.4% (inactive) | -7.31% (inactive) | 94.7 | 87.4 | -4.23% (inactive) | -7% (inactive) |
| COc1ccccc1CNC(=O)CCNC(=O)Cn1ccc2ccccc2c1=O | 93 | 92% (inactive) | 93% (inactive) | 98.3% (inactive) | 100% (inactive) | 12.8% (inactive) | 87.4 | 100 | -0.13% (inactive) | 4.59% (inactive) |
| CCN(CCCNC(=O)CCNC(=O)Cn1ccc2ccccc2c1=O)c1ccccc1 | 97.5 | 87.5% (inactive) | 97.5% (inactive) | 109% (inactive) | 98.3% (inactive) | 11.8% (inactive) | 86.5 | 98.3 | -5.47% (inactive) | -2.86% (inactive) |
| CCN(C(=O)CCc1nc(-c2ccccc2F)no1)c1cc(OC)ccc1OC | 87.5 | 130% (inactive) | 87.5% (inactive) | 68.1% (inactive) | 92.4% (inactive) | -2.4% (inactive) | 94.8 | 92.4 | 1.71% (inactive) | 0.33% (inactive) |
| Cc1cc(C(=O)CSc2nc3ccccc3[nH]2)c(C)n1C | 100 | 86% (inactive) | 100% (inactive) | 120% (inactive) | 94.4% (inactive) | 12.8% (inactive) | 81.6 | 94.4 | -4.93% (inactive) | -8.36% (inactive) |
| COc1ccc(-n2ncc3c(=O)n(CC(=O)OCc4ccccc4)cnc32)cc1 | 83 | 104% (inactive) | 83% (inactive) | 99.1% (inactive) | 97.8% (inactive) | 12% (inactive) | 85.8 | 97.8 | 0% (inactive) | 0.5% (inactive) |
| Cc1ccc(NC(=O)CSc2nnc(Cc3cccn3C)n2-c2ccc(F)cc2)cc1 | 82.5 | 78.5% (inactive) | 82.5% (inactive) | 84% (inactive) | 91.9% (inactive) | -4.92% (inactive) | 96.8 | 91.9 | -1.03% (inactive) | -4.83% (inactive) |
| Cc1ccccc1NS(=O)(=O)c1cc(S(C)(=O)=O)ccc1Cl | 96 | 98.5% (inactive) | 96% (inactive) | 110% (inactive) | 94.4% (inactive) | 3.12% (inactive) | 91.3 | 94.4 | -2.4% (inactive) | -4.29% (inactive) |
| CCc1nnc(NC(=O)C2CCN(c3nccc(C)n3)CC2)s1 | 112 | 93% (inactive) | 112% (inactive) | 100% (inactive) | 99.5% (inactive) | 5.65% (inactive) | 93.9 | 99.5 | -6.22% (inactive) | -2.17% (inactive) |
| CC1Cc2nc(SCC(=O)Nc3ccc(F)cc3F)n(C)c(=O)c2S1 (stereo not given) | 90 | 100% (inactive) | 90% (inactive) | 102% (inactive) | 91.7% (inactive) | -8.34% (inactive) | 100 | 91.7 | -1.78% (inactive) | 2.7% (inactive) |
| CCOc1ccccc1N(C(=O)Cn1nnnc1-c1ccc(C)o1)C(CC)C(=O)NC(C)(C)C (stereo not given) | 88.5 | 105% (inactive) | 88.5% (inactive) | 120% (inactive) | 88.5% (inactive) | -14.7% (inactive) | 103 | 88.5 | 1.51% (inactive) | 4.6% (inactive) |
| Cc1cccc(C)c1NC(=O)CS(=O)CC(=O)NC1CCCc2ccccc21 (stereo not given) | 96.5 | 82.5% (inactive) | 96.5% (inactive) | 103% (inactive) | 88.7% (inactive) | -3.62% (inactive) | 92.3 | 88.7 | -6.8% (inactive) | -4.59% (inactive) |
| COc1ccc(N2C(=O)CC(N3CCN(c4ccccc4F)CC3)C2=O)cc1 (stereo not given) | 88 | 98% (inactive) | 88% (inactive) | 91.1% (inactive) | 105% (inactive) | 2.14% (inactive) | 103 | 105 | -1.07% (inactive) | 2.26% (inactive) |
| O=S(=O)(c1ccccc1)N(Cc1nc(-c2ccccc2)no1)C1CCCCC1 | 88 | 77% (inactive) | 88% (inactive) | 96.1% (inactive) | 75.5% (inactive) | -4.17% (inactive) | 79.6 | 75.5 | -6.27% (inactive) | -3.33% (inactive) |
| CCNS(=O)(=O)c1c(C)cc(N2CCCC2=O)cc1C | 95.5 | 109% (inactive) | 95.5% (inactive) | 112% (inactive) | 98.8% (inactive) | 8.17% (inactive) | 90.6 | 98.8 | -3.87% (inactive) | -1.31% (inactive) |
| Cc1cnn(Cc2ccccc2)c1N | 115 | 73.5% (inactive) | 115% (inactive) | 84.3% (inactive) | 88.7% (inactive) | 11.2% (inactive) | 77.6 | 88.7 | -6.08% (inactive) | 4.76% (inactive) |

| Structure (SMILES) | viability [1] [%] | Her2 level [2] | viability [3] | viability [4] | viability [5] | differential viability (reversal) ([6]; H69AR cells + 2 uM doxorubicin) | viability [6, 9] [%] | viability [6, 10] [%] | inhibition [7] | inhibition [8] |
| --- | --- | --- | --- | --- | --- | --- | --- | --- | --- | --- |
| COc1cc(NC(=O)NC(C)(C(F)(F)F)C(F)(F)F)cc(OC)c1OC | 138 | 106% (inactive) | 138% (inactive) | 91.1% (inactive) | 99.5% (inactive) | -2.39% (inactive) | 102 | 99.5 | -4.08% (inactive) | 11.3% (inactive) |
| O=C(Nc1ccc(Cl)cc1)C1CC=CCC1C(=O)OCC(F)(F)C(F)F (stereo not given) | 93 | 92.5% (inactive) | 93% (inactive) | 103% (inactive) | 94.6% (inactive) | 7.29% (inactive) | 87.3 | 94.6 | -6.89% (inactive) | -3% (inactive) |
| Cn1c(=O)c2c3c(sc2n2c(SCc4ccccc4)nnc12)CCCC3 | 77 | 91.5% (inactive) | 77% (inactive) | 88.8% (inactive) | 87.5% (inactive) | 9.04% (inactive) | 78.4 | 87.5 | -2.93% (inactive) | -1.75% (inactive) |
| CCOc1cc(C2c3c(n[nH]c3C)C(=O)N2c2ccc(Br)cc2)ccc1O (stereo not given) | 102 | 71.5% (inactive) | 102% (inactive) | 53.1% (inactive) | 72.9% (inactive) | 9.98% (inactive) | 62.9 | 72.9 | -4.27% (inactive) | 3.44% (inactive) |
| O=C(Oc1ccc2c(c1)CCC2)N1CCOCC1 | 90 | 144% (inactive) | 90% (inactive) | 99.9% (inactive) | 95.6% (inactive) | 6.64% (inactive) | 88.9 | 95.6 | 4.87% (inactive) | -5% (inactive) |
| CC1CCN(S(=O)(=O)c2ccc(S(=O)(=O)NCC(=O)C(C)(C)C)cc2)CC1 | 108 | 97% (inactive) | 108% (inactive) | 92.7% (inactive) | 91.8% (inactive) | 6.57% (inactive) | 85.3 | 91.8 | -6.97% (inactive) | -8.23% (inactive) |
| Cc1cc(NC(=O)c2cnn3cccnc23)no1 | 101 | 108% (inactive) | 101% (inactive) | 97% (inactive) | 97.8% (inactive) | 4.21% (inactive) | 93.5 | 97.8 | -0.92% (inactive) | -5.65% (inactive) |
| CCN(Cc1nc2ccccc2c(=O)[nH]1)Cc1nc2cc(OC)c(OC)cc2c(=O)[nH]1 | 88.5 | 114% (inactive) | 88.5% (inactive) | 99.5% (inactive) | 89.8% (inactive) | -2.33% (inactive) | 92.1 | 89.8 | 0.54% (inactive) | 9.83% (inactive) |
| CCOP(=O)(c1ccc(N(C)C)cc1)C(O)c1ccccc1OC (stereo not given) | 86 | 98.5% (inactive) | 86% (inactive) | 115% (inactive) | 98.7% (inactive) | 3.56% (inactive) | 95.1 | 98.7 | -1.07% (inactive) | -3.65% (inactive) |
| c1ccc(CNc2c3c(nc4ncnn24)CCCC3)nc1 | 95.5 | 83.5% (inactive) | 95.5% (inactive) | 109% (inactive) | 85.2% (inactive) | -4.29% (inactive) | 89.5 | 85.2 | -5.34% (inactive) | -3.33% (inactive) |
| COc1ccc2c(c1)CCc1c(C(=O)N3CCCc4ccccc43)noc1-2 | 98 | 87% (inactive) | 98% (inactive) | 80.8% (inactive) | 81.1% (inactive) | 3% (inactive) | 78.1 | 81.1 | -6.05% (inactive) | -8.91% (inactive) |
| CCOc1ccccc1C1NC(=O)NC(C)=C1C(=O)OC1CCCC1C (stereo not given) | 94.5 | 69% (inactive) | 94.5% (inactive) | 82.5% (inactive) | 78.1% (inactive) | 2.33% (inactive) | 75.8 | 78.1 | -1.73% (inactive) | 0.81% (inactive) |
| Cc1[nH]c(=O)[nH]c(=O)c1S(=O)(=O)Nc1ccc(Oc2ccccc2)cc1 | 96 | 84.5% (inactive) | 96% (inactive) | 93.6% (inactive) | 97.8% (inactive) | 10.3% (inactive) | 87.5 | 97.8 | -0.66% (inactive) | 1.45% (inactive) |
| COc1ccc2c(c1)CCc1c(C(=O)NCc3cccnc3)noc1-2 | 97.5 | 95.5% (inactive) | 97.5% (inactive) | 102% (inactive) | 103% (inactive) | 17.7% (inactive) | 85.3 | 103 | -1.71% (inactive) | 0.55% (inactive) |
| COc1ccccc1OCc1ccc(C(=O)OCC2CCCO2)o1 (stereo not given) | 97.5 | 112% (inactive) | 97.5% (inactive) | 106% (inactive) | 100% (inactive) | 0.33% (inactive) | 99.8 | 100 | -5.39% (inactive) | -3.27% (inactive) |
| O=C(NC1CCS(=O)(=O)C1)c1c(NC(=O)C2COc3ccccc3O2)sc2c1CCCC2 (stereo not given) | 67 | 69.5% (inactive) | 67% (inactive) | 45.3% (inactive) | 38.3% (active) | 2.25% (inactive) | 36 | 38.3 | -4.67% (inactive) | -1.61% (inactive) |
